Data from ChEMBL document CHEMBL2311344, “Development of an in vivo active, dual EP1 and EP3 selective antagonist based on a novel acyl sulfonamide bioisostere” (Bioorg Med Chem Lett, 2013).
Active and inactive are the calls of the source. No cut-off for these calls is given here.

Tested on: Mus musculus
Experiment: Antihypertensive activity in mouse assessed as effect on phenylephrine-induced vasopressor activity at 5 mg/kg, sc administered 2 hrs prior to phenylephrine-challenge
Type: functional, organism-based
Parameters: dose 5 mg/kg
Conditions: not given
Method in brief: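 In the same anesthetized, carotid/jugular-cannulated mouse preparation, phenylephrine 10 μg/kg was given as an IV bolus 2 h after 5 mg/kg sc pretreatment. The change in arterial pressure served as the non-EP vasoconstriction control.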

SMILES | Activity
O=C(NS(=O)(=O)c1ccc(Cl)cc1)c1cccc(Cc2cc(Cl)ccc2OCc2ccc(Cl)cc2F)n1 | inactive

Tested on: Mus musculus
Experiment: Antihypertensive activity in mouse assessed as sulprostone-induced mean arterial pressure at 5 mg/kg, sc administered 2 hr prior to sulprostone-challenge (reference value: 53.3 +/- 2.3 mmHg)
Type: functional, Artery
Conditions: route subcutaneous
Method in brief: (§1)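 Mice were anesthetized, with the left common carotid artery and right jugular vein cannulated. Arterial pressure was recorded directly via the carotid catheter. Test agent or vehicle was given 5 mg/kg sc. After 2 h, an IV bolus went through the jugular catheter: 20 μg/kg 17-phenyl-ω-trinor PGE2 (EP1) or 10 μg/kg sulprostone (EP3). Read-out was change in MAP. n = 3 per group; two-tailed Student's t test.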

SMILES | Activity
O=C(NS(=O)(=O)c1ccc(Cl)cc1)c1cccc(Cc2cc(Cl)ccc2OCc2ccc(Cl)cc2F)n1 | 32 mmHg

Tested on: Mus musculus
Experiment: Antihypertensive activity in mouse assessed as 17PTPGE2-induced mean arterial pressure at 5 mg/kg, sc administered 2 hr prior to 17PTPGE2-challenge (reference value: 50.3 +/- 5.5 mmHg)
Type: functional, Artery
Conditions: route subcutaneous
Method in brief: as §1

SMILES | Activity
O=C(NS(=O)(=O)c1ccc(Cl)cc1)c1cccc(Cc2cc(Cl)ccc2OCc2ccc(Cl)cc2F)n1 | 27 mmHg

Tested on: Mus musculus
Experiment: AUC in mouse at 5 mg/kg, sc
Type: ADME, organism-based, Plasma
Parameters: dose 5 mg/kg, route subcutaneous
Conditions: in vivo
Method in brief: (§2)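 Subcutaneous dose of 5 mg/kg in mice (n = 3). Plasma sampled intermittently to build a concentration-time profile. Cmax, tmax and AUC were taken from that profile.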

SMILES | AUC
O=C(NS(=O)(=O)c1ccc(Cl)cc1)c1cccc(Cc2cc(Cl)ccc2OCc2ccc(Cl)cc2F)n1 | 7.508 µM·h

Tested on: Plasma
Experiment: Fraction unbound in mouse plasma
Type: ADME, cell-free
Conditions: not given

SMILES | Fu
CC(C)CNC(=O)c1cccc(Cc2cc(Cl)ccc2OCc2ccc(Cl)cc2F)n1 | 0.01
O=C(NS(=O)(=O)c1ccc(Cl)cc1)c1cccc(Cc2cc(Cl)ccc2OCc2ccc(Cl)cc2F)n1 | 0.004
O=C(O)c1cccc(Cc2cc(Cl)ccc2OCc2ccc(Cl)cc2F)n1 | 0.005

Tested on: not listed separately
Experiment: Drug metabolism in mouse liver microsomes assessed as cytochrome P450-mediated benzylic oxidation
Type: ADME, Microsome
Conditions: not given

SMILES | Drug metabolism
O=C(NS(=O)(=O)c1ccc(Cl)cc1)c1cccc(Cc2cc(Cl)ccc2OCc2ccc(Cl)cc2F)n1 | Active

Tested on: not listed separately
Experiment: Drug metabolism in mouse liver microsomes assessed as cytochrome P450-mediated methylene linker oxidation
Type: ADME, Microsome
Conditions: not given

SMILES | Drug metabolism
O=C(NS(=O)(=O)c1ccc(Cl)cc1)c1cccc(Cc2cc(Cl)ccc2OCc2ccc(Cl)cc2F)n1 | Active

Tested on: not listed separately
Experiment: Drug metabolism in mouse liver microsomes assessed as cytochrome P450-mediated oxidation
Type: ADME, Microsome
Conditions: not given

SMILES | Drug metabolism
CC(C)CNC(=O)c1cccc(Cc2cc(Cl)ccc2OCc2ccc(Cl)cc2F)n1 | Active

Tested on: not listed separately
Experiment: Drug metabolism in mouse liver microsomes assessed as esterase-mediated sulfonamide hydrolysis
Type: ADME, Microsome
Conditions: not given

SMILES | Drug metabolism
O=C(NS(=O)(=O)c1ccc(Cl)cc1)c1cccc(Cc2cc(Cl)ccc2OCc2ccc(Cl)cc2F)n1 | Active

Tested on: not listed separately
Experiment: Drug metabolism in mouse liver microsomes assessed as esterase-mediated hydrolysis
Type: ADME, Microsome
Conditions: not given

SMILES | Drug metabolism
CC(C)CNC(=O)c1cccc(Cc2cc(Cl)ccc2OCc2ccc(Cl)cc2F)n1 | Active

Tested on: not listed separately
Experiment: Oral bioavailability in mouse at 10 mg/kg
Type: ADME, organism-based
Conditions: in vivo
Method in brief: (§3)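 Mice were dosed IV at 1 mg/kg or orally at 10 mg/kg. From plasma, the following were derived: systemic plasma clearance, Vss, t1/2 and oral bioavailability (%F).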

SMILES | bioavailability
O=C(O)c1cccc(Cc2cc(Cl)ccc2OCc2ccc(Cl)cc2F)n1 | 13.8%

Tested on: not listed separately
Experiment: Volume of distribution at steady state in mouse at 1 mg/kg, iv
Type: ADME, organism-based
Parameters: dose 1 mg/kg, route intravenous
Conditions: in vivo, read-out: Vdss
Method in brief: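 Mouse plasma pharmacokinetics after a single intravenous 1 mg/kg dose. Systemic plasma clearance and volume of distribution predicted at steady state were derived from the IV data. A separate oral arm at 10 mg/kg was used for bioavailability.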

SMILES | Vd
O=C(O)c1cccc(Cc2cc(Cl)ccc2OCc2ccc(Cl)cc2F)n1 | 0.9 L/kg

Tested on: not listed separately
Experiment: Half life in mouse at 1 mg/kg, iv
Type: ADME, organism-based
Parameters: dose 1 mg/kg, route intravenous
Conditions: in vivo
Method in brief: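 Single intravenous dose of 1 mg/kg given to mice. Half-life was derived from systemic plasma levels. Plasma clearance (CLp) and steady-state volume of distribution (Vss) came from the same study. A separate 10 mg/kg oral arm was run for bioavailability.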

SMILES | half-life
O=C(O)c1cccc(Cc2cc(Cl)ccc2OCc2ccc(Cl)cc2F)n1 | 1.08 h

Tested on: not listed separately
Experiment: Plasma clearance in mouse at 1 mg/kg, iv
Type: ADME, organism-based
Parameters: dose 1 mg/kg, route intravenous
Conditions: not given
Method in brief: as §3

SMILES | clearance
O=C(O)c1cccc(Cc2cc(Cl)ccc2OCc2ccc(Cl)cc2F)n1 | 59.2 mL/min/kg

Biological target: T1, Thromboxane A2 receptor (Mus musculus, UniProt P30987)
T1 sequence (P30987 whole entry): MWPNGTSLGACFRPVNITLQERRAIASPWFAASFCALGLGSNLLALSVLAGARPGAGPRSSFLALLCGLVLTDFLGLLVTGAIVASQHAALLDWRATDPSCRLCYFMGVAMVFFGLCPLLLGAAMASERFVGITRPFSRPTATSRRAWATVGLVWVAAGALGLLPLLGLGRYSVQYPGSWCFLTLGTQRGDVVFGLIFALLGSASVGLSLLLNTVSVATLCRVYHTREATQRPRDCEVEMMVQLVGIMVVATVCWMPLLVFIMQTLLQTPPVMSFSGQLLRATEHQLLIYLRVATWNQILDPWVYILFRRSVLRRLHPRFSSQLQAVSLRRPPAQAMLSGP
Experiment: Antagonist activity at mouse TP receptor
Conditions: not given
Method in brief: (§4)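 Affinity at mouse EP2, EP3 and EP4 is given as pKI. Signalling through mouse TP is given as pIC50. Mean ± SEM of at least three independent experiments, each run in triplicate.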

SMILES | pIC50
CC(C)CNC(=O)c1cccc(Cc2cc(Cl)ccc2OCc2ccc(Cl)cc2F)n1 | < 6
O=C(NS(=O)(=O)c1ccc(Cl)cc1)c1cccc(Cc2cc(Cl)ccc2OCc2ccc(Cl)cc2F)n1 | < 6

Biological target: Prostaglandin E2 receptor EP4 subtype (Mus musculus, UniProt P32240)
Experiment: Antagonist activity at mouse EP4 receptor
Conditions: not given
Method in brief: as §4

Prostaglandin E2 receptor EP4 subtype, sequence (P32240 whole entry): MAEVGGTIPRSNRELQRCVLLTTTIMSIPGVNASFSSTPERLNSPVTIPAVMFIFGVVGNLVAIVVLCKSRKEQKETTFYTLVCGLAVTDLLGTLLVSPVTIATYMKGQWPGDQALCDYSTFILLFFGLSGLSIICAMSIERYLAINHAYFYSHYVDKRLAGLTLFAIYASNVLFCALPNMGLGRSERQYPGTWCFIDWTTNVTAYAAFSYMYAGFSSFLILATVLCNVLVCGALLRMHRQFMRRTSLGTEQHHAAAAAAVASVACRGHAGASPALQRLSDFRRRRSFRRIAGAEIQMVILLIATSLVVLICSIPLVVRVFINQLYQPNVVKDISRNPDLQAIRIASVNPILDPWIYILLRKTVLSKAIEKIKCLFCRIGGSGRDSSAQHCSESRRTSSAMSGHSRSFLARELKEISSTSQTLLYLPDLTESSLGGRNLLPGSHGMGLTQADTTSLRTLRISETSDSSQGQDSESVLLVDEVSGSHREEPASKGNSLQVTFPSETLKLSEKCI

SMILES | Ki
CC(C)CNC(=O)c1cccc(Cc2cc(Cl)ccc2OCc2ccc(Cl)cc2F)n1 | > 1000 nM
O=C(NS(=O)(=O)c1ccc(Cl)cc1)c1cccc(Cc2cc(Cl)ccc2OCc2ccc(Cl)cc2F)n1 | > 1000 nM
O=C(O)c1cccc(Cc2cc(Cl)ccc2OCc2ccc(Cl)cc2F)n1 | > 1000 nM

Biological target: Prostaglandin E2 receptor EP2 subtype (Mus musculus, UniProt Q62053)
Experiment: Antagonist activity at mouse EP2 receptor
Conditions: not given
Method in brief: as §4

Prostaglandin E2 receptor EP2 subtype, sequence (Q62053 whole entry): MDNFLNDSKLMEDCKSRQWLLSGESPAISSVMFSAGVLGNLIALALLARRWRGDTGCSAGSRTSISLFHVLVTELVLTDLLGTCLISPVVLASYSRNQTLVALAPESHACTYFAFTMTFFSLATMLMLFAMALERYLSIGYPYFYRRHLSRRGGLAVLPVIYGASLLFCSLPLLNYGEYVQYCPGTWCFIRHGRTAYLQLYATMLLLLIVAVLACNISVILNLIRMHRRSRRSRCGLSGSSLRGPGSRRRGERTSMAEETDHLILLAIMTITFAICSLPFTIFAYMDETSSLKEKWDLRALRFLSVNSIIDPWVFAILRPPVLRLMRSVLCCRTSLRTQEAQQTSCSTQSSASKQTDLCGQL

SMILES | Ki
CC(C)CNC(=O)c1cccc(Cc2cc(Cl)ccc2OCc2ccc(Cl)cc2F)n1 | > 1000 nM
O=C(NS(=O)(=O)c1ccc(Cl)cc1)c1cccc(Cc2cc(Cl)ccc2OCc2ccc(Cl)cc2F)n1 | > 1000 nM
O=C(O)c1cccc(Cc2cc(Cl)ccc2OCc2ccc(Cl)cc2F)n1 | 1740 nM

Biological target: T2, Prostaglandin E2 receptor EP3 subtype (Mus musculus, UniProt P30557)
T2 sequence (P30557 whole entry): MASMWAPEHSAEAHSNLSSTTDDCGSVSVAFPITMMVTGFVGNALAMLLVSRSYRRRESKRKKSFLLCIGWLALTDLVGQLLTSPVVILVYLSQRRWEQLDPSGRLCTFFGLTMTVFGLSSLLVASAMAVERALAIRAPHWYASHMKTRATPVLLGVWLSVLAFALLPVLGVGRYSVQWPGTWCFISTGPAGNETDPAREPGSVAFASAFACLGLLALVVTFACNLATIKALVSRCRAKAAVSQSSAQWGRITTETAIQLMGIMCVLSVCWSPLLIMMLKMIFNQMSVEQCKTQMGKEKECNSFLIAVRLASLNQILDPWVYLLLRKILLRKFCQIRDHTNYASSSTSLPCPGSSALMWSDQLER
Experiment: Antagonist activity at mouse EP3 receptor
Conditions: not given
Method in brief: as §4

SMILES | Ki
CC(C)CNC(=O)c1cccc(Cc2cc(Cl)ccc2OCc2ccc(Cl)cc2F)n1 | 214 nM
O=C(NS(=O)(=O)c1ccc(Cl)cc1)c1cccc(Cc2cc(Cl)ccc2OCc2ccc(Cl)cc2F)n1 | 107 nM
O=C(O)c1cccc(Cc2cc(Cl)ccc2OCc2ccc(Cl)cc2F)n1 | > 1000 nM

Biological target: T3, Prostaglandin E2 receptor EP1 subtype (Mus musculus, UniProt P35375)
T3 sequence (P35375 whole entry): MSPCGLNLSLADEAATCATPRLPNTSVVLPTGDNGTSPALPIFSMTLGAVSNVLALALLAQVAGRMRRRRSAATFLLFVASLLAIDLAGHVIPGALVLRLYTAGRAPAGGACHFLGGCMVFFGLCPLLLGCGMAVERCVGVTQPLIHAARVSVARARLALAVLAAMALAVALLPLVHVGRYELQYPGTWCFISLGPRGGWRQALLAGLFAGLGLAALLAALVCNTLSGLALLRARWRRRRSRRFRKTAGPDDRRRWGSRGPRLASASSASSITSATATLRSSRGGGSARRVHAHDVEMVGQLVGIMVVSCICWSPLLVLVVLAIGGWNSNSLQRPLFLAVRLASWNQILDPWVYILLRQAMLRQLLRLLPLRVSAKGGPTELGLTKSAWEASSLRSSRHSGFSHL
Experiment: Antagonist activity at mouse EP1 receptor expressed in CHOK1 cells assessed as inhibition of 17PTPGE2-induced calcium influx
Type: functional, cell-based, CHO-K1
Conditions: read-out: Kd
Method in brief: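 CHOk1 cells expressing mouse EP1 were treated with six antagonist concentrations, then challenged with a concentration range of the EP1 agonist 17-phenyl-ω-trinor PGE2. pKD/KD came from transformed Schild regression of the concentration-response curves. Mean ± SEM of at least two independent experiments, each in duplicate.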

SMILES | Kd
CC(C)CNC(=O)c1cccc(Cc2cc(Cl)ccc2OCc2ccc(Cl)cc2F)n1 | 302 nM
O=C(NS(=O)(=O)c1ccc(Cl)cc1)c1cccc(Cc2cc(Cl)ccc2OCc2ccc(Cl)cc2F)n1 | 40.7 nM
O=C(O)c1cccc(Cc2cc(Cl)ccc2OCc2ccc(Cl)cc2F)n1 | 47.9 nM

Tested on: Mus musculus
Experiment: Cmax in mouse at 5 mg/kg, sc
Type: ADME, organism-based
Parameters: dose 5 mg/kg, route subcutaneous
Conditions: in vivo
Method in brief: as §2

SMILES | Cmax
O=C(NS(=O)(=O)c1ccc(Cl)cc1)c1cccc(Cc2cc(Cl)ccc2OCc2ccc(Cl)cc2F)n1 | 504 nM

Tested on: Mus musculus
Experiment: Tmax in mouse at 5 mg/kg, sc
Type: ADME, organism-based
Parameters: dose 5 mg/kg, route subcutaneous
Conditions: in vivo
Method in brief: as §2

SMILES | Tmax
O=C(NS(=O)(=O)c1ccc(Cl)cc1)c1cccc(Cc2cc(Cl)ccc2OCc2ccc(Cl)cc2F)n1 | 2 h
